Data set [1] addresses Heat shock protein HSP90 (Homo sapiens, UniProt P07900+P08238). Briefly: Inhibition of recombinant full-length HSP90 ATPase activity N-terminal domain (9 to 236 residues) (unknown origin) expressed in Escherichia coli BL21 (DE3) measured after 1 hr by ADP hunter plus assay.
Data set [2] concerns the target Heat shock protein HSP 90-beta/Hsp90 co-chaperone Cdc37 (Homo sapiens) (UniProt P08238+Q16543). Briefly: Inhibition of HSP90-CDC37 protein-protein interaction in human HCT116 cells up to 1 uM measured after 12 hrs by coimmunoprecipitation-based Western blot assay. The class given is cell-based. The method in brief:
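HCT116 cells grown to ~90% confluence in 10 cm dishes, exposed to compound or DMSO for 12 h, then washed with ice-cold PBS and lysed in RIPA buffer (50 mM Tris, 150 mM NaCl, 1% NP-40, protease inhibitors, pH 7.4) for 1 h on ice. Hsp90 was immunoprecipitated with protein A/G magnetic beads over 3 h. Western blots probed Hsp90, Cdc37 and CDK4.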
On the technique in general: Immunoblotting shows a protein as a band on a membrane.

Data set [3] is described as follows: Toxicity in human HCT116 cells xenografted BALB/c mouse assessed as body weight loss at 40 to 80 mg/kg, po administered once daily for 21 days measured at 3 days interval during compound dosing. The class given is organism-based. Particulars: in vivo. In a few lines: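 BALB/c nude mice (6 weeks old) carried flank HCT116 xenografts (1×10^7 cells with Matrigel, 3:1). Dosing started at mean tumor volume 125 mm³: oral 40 or 80 mg/kg daily for 21 days, vehicle 0.9% saline with 5% DMSO. Body weight was recorded every 3 days; n = 6.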
On the technique in general: A xenograft is tissue or cells of one species grown in another, often human tumour cells in immunodeficient mice.

Data set [4] in a line: Toxicity in human HCT116 cells xenografted BALB/c mouse assessed as effect on heart at 40 to 80 mg/kg, po administered once daily for 21 days measured post-last dose by H and E staining-based imaging analysis. In kind it is organism-based. Particulars: in vivo, 504 h. In a few lines: (§1)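 Same xenograft model in BALB/c nude mice with oral daily dosing at 40 or 80 mg/kg in 5% DMSO/saline for 21 days. After sacrifice, organs were fixed in 4% formaldehyde, paraffin-embedded, sectioned at 4 μm and H&E-stained for light-microscopy imaging.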

Data set [5] in a line: Toxicity in human HCT116 cells xenografted BALB/c mouse assessed as effect on liver at 40 to 80 mg/kg, po administered once daily for 21 days measured post-last dose by H and E staining-based imaging analysis. In kind it is organism-based. Particulars: in vivo, 504 h. In a few lines:
as §1

Data set [6] can be described thus: Toxicity in human HCT116 cells xenografted BALB/c mouse assessed as effect on kidney at 40 to 80 mg/kg, po administered once daily for 21 days measured post-last dose by H and E staining-based imaging analysis. In kind it is organism-based. Particulars: in vivo, 504 h. The method in brief:
as §1

Data set [7] in a line: Toxicity in human HCT116 cells xenografted BALB/c mouse assessed as effect on lung at 40 to 80 mg/kg, po administered once daily for 21 days measured post-last dose by H and E staining-based imaging analysis. In kind it is organism-based. Particulars: in vivo, 504 h. In a few lines: as §1
Data set [8] in a line: Toxicity in human HCT116 cells xenografted BALB/c mouse assessed as effect on spleen at 40 to 80 mg/kg, po administered once daily for 21 days measured post-last dose by H and E staining-based imaging analysis. In kind it is organism-based. Particulars: in vivo, 504 h. The method in brief:
as §1

For orientation: IC50 means the point on the concentration scale where inhibition reaches its midpoint.

Molecules are shown by their SMILES. Active and inactive are the calls of the source. The rule behind the calls is not given here.

`CC(C)c1cc(C(=O)N2Cc3ccc(CN4CCN(C)CC4)cc3C2)c(O)cc1O` [ONALESPIB]: the 50% inhibitory concentration (IC50) in data set [1] was 150 nM. For the same compound, the inhibition result in data set [2] is “inactive”.
With `Cc1cc(C)c(S(=O)(=O)N(CC(=O)O)c2ccc(Nc3ccnc(N4CCNCC4)n3)cc2)c(C)c1.Cl`, the Activity entry in data set [3], in data set [4], in data set [5], in data set [6], in data set [7] and in data set [8] was “Non-Toxic” throughout.

For the origin of these results see ChEMBL document CHEMBL4376883, “Discovery and Optimization of Small Molecules Targeting the Protein-Protein Interaction of Heat Shock Protein 90 (Hsp90) and Cell Division Cycle 37 as Orally Active Inhibitors for the Treatment of Colorectal Cancer” (J Med Chem, 2020).
